Assay outcomes: PubChem, several laboratories
FID counter – fluorescent intercalator displacement, NS3 helicase counter-screen. inhibition, % at 7.9 µM. 0.17% of 290,000 active. DNA fluorescent intercalator displacement, fluorescence; in the data active means inhibition above about 37%;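 further: 0% = vehicle and 100% = reference compound; higher means more ethidium bromide displaced from hairpin DNA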
UBC13 polyUb – inhibitors of human UBC13 polyubiquitin chain formation | P61088 | TR-FRET | 0.47% of 330,000 active | inhibition, % at 20 µM; in the data active means inhibition above about 45%, passing the limit was not always enough; inconclusive means no clear call, values can overlap the other calls
Apaf1 inhib – human Apaf-1 inhibition; reconstituted apoptosome caspase-3 activity, DEVD-Rh110 fluorescence; AID 489030; inhibition, % at 20 µM; 0.71% of 330,000 active; active means inhibition of at least 40% at 20 µM;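 further: plate controls were DMSO wells for no effect and DEVD-CHO caspase inhibitor wells for full effect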
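Assay system: Apoptosome proteins | Medium: pH 7.5 Hepes buffer with CHAPS, BSA, DTT | Also added: Cytochrome c and DEVD-Rh110 substrate | Times: 30 min plus 50 min, RT | Detection: Rhodamine 110 fluorescence at Ex 480/Em 540 nm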
TMEM16A inh – blocks the mouse calcium-activated chloride channel TMEM16A | Q8BHY3 | 1.2% of 310,000 active | AID 588511 | normalized B-score (activity score, 25-100; higher = stronger inhibition) at 10 µM | HEK293 TMEM16A/YFP iodide influx fluorescence, ionomycin;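 active means ratio plate-corrected score three or more library SD toward inhibition, starting fluorescence score within five deviations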;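 further: score derived from kinetic fluorescence span divided by baseline fluorescence per well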
Target sequence (Q8BHY3 whole entry, looked up): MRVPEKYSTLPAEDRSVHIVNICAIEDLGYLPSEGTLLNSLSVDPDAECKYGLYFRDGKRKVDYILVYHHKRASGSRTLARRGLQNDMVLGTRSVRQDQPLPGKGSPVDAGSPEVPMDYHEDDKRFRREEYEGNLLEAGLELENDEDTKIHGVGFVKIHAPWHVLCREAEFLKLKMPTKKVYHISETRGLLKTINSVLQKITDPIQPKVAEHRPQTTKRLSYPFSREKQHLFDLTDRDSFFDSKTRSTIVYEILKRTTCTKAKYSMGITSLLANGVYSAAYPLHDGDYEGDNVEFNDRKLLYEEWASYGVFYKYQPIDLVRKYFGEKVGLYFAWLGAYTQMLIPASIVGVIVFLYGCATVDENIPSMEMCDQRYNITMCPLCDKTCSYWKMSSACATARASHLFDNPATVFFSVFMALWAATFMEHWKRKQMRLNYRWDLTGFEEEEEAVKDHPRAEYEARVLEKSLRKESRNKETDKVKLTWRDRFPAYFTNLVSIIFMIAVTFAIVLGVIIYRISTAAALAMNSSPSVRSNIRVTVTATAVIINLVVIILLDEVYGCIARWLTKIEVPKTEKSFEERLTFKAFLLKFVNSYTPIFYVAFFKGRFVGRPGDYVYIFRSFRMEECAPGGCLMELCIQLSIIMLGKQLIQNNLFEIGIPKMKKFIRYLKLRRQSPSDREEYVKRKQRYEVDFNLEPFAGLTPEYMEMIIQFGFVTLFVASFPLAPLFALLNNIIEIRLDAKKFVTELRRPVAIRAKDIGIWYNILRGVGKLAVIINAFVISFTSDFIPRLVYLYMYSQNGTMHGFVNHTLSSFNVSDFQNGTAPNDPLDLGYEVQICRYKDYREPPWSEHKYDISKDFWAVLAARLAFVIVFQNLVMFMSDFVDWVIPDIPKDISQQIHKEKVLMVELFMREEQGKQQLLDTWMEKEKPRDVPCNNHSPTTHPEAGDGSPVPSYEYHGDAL
TMEM16A act – activates or potentiates the mouse TMEM16A chloride channel; Q8BHY3; HEK293 TMEM16A/YFP-H148Q/I152L, iodide quench fluorescence; active compounds read low; B-score at 10 µM; 0.3% of 340,000 active; AID 623877;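 active means fluorescence-ratio B-score plate-corrected deviation score at least 3 library SD below zero, with starting fluorescence score within 5 deviations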;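 further: channel opened by trigger with iodide after compound preincubation; score built on the fluorescence ratio of max minus min over baseline; more negative score means more quench and so TMEM16A activation or potentiation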
Casp3 UBC13 ctr – caspase-3 inhibition (UBC13 counter-screen) | shares compounds with UBC13 polyUb | Recombinant caspase-3, Caspase-Glo 3/7 luminescence, 60 min | inhibition, % at 20 µM | 4% of 1,400 active | AID 488856;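 active means mean inhibition across replicates above about 26%, limit read from the data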;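 further: plate controls were DMSO with caspase-3 for no effect and DMSO wells lacking enzyme for full effect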
UBC13 conf – human UBC13 polyubiquitin inhibition, confirmed | UBC13 polyubiquitination, TR-FRET, biochemical | shares compounds with UBC13 polyUb | AID 488859 | inhibition, % at 10 µM | 68% of 1,400 active; in the data active means inhibition above about 45%; inconclusive means no clear call, values can overlap the other calls
An asterisk follows results filed as active; i = inactive; ? = inconclusive; . = not tested or not shown. In the library only some 2.4% were active in any assay of this set; here they are far more common.

SMILES	FID counter	UBC13 polyUb	Apaf1 inhib	TMEM16A inh	TMEM16A act	Casp3 UBC13 ctr	UBC13 conf
CC1Cc2nc(SCC(=O)NCC3CCCO3)n(Cc3ccccc3)c(=O)c2S1 (configuration not stated)	-20	-4	5	i	i	.	.
CCOc1ncccc1C(=O)NCC(c1ccco1)N1CCCCC1 (configuration not stated)	.	-5	3	.	i	.	.
NC(=S)N=Nc1c(O)n(CCCl)c2ccc(Br)cc12	2	58*	-2	i	i	-1	30
CCOC(=O)C(=NC1CCS(=O)(=O)C1)NNc1cc(Cl)ccc1Cl (configuration not stated)	-2	68*	-10	i	i	-5	57*
CC(=O)c1ccccc1OCC(O)CN1CCN(CCN2C(=O)c3cccc4cccc(c34)C2=O)CC1 (configuration not stated)	12	54*	-7	i	i	-2	60*
Cc1cc(NC(=O)Cn2nc(C)c([N+](=O)[O-])c2C)no1	-2	17	-9	i	i	.	.
C/C(CC(=O)Nc1ccc2c(c1)OCO2)=N\NC(=O)OC(C)(C)C	-2	2	2	i	i	.	.
Oc1ccc(Cl)cc1Nc1nc(NCC2CCCO2)c2ccccc2n1 (configuration not stated)	.	53*	24	i	i	-1	67*
COc1ccc(NC2c3ccccc3C(=O)N2Cc2ccco2)cc1OC (configuration not stated)	-11	4	10	i	i	.	.
O=C(c1ccco1)N1CCN(C(=O)c2cc3ccccc3oc2=O)CC1	-7	-2	-1	i	i	.	.
C/C=C1\COC(C(=O)NCCN2CCCC2)(C(F)(F)F)C=C1C=C1CCCCC1 (configuration not stated)	.	55*	24	i	i	-1	52*
O=C(NCC1CCCCC1)C1(CC2CC(c3ccc(Cl)cc3)=NO2)CCNCC1 (configuration not stated)	15	46*	14	i	i	3	47*
O=C(NCC1CCCO1)c1sc(=S)n2c1[nH]c(=O)c1ccc(C(=O)N3CCCCC3)cc12 (configuration not stated)	17	-14	5	i	i	.	.
N#Cc1ccsc1NC(=O)C1CCN(C(=O)c2ccc(Cl)cc2)CC1	.	48*	6	i	i	-2	79*
CC(C)(C)c1cc(NCCCn2ccnc2)n2ncc(-c3ccccc3)c2n1	17	61*	31	i	i	0	55*
O=C(O)COc1ccc(/C=C/c2nc(-c3ccccc3O)n[nH]2)cc1	-31	-8	12	i	i	.	.
O=C(NNC(=O)c1nn(-c2ccc(F)cc2)ccc1=O)c1ccc(C(F)(F)F)cc1	-6	70*	-10	i	i	0	86*
Cc1cccc(Nc2nc(N)nc(CC(=O)CSc3ccc(Cl)cc3)n2)c1	3	.	.	i	.	.	.
O=C(CCC(=O)N1CCOc2ccc(Cl)cc21)NCCCN1CCN(c2ccccc2F)CC1	16	62*	19	i	i	2	43
O=C(C[n+]1ccc(/C=C/c2ccccc2)cc1)c1ccc2c(c1)OCCO2	19	53*	17	i	i	-2	20
C[C@@H]1CCCCCCCCC(=O)OCCN[C@H](C)CCCCCCCCC(=O)OCCN[C@H](C)CCCCCCCCC(=O)OCCN1	.	63*	68*	.	i	-3	51*
COc1cccc(NC(=O)CSc2nn3c(=O)c(C)nnc3s2)c1	-2	5	3	i	i	.	.
Cc1ccn2c(NCc3ccccc3)c(-c3cccs3)nc2c1	-6	0	17	i	i	.	.
COc1cc(NC(=O)c2cccc(COCC(F)(F)C(F)F)c2)cc(OC)c1OC	-27	4	1	i	i	.	.
COc1ccc2[nH]cc(CCNC(=O)Nc3ccccc3)c2c1	-6	52*	5	i	i	1	42
SMILES	FID counter	UBC13 polyUb	Apaf1 inhib	TMEM16A inh	TMEM16A act	Casp3 UBC13 ctr	UBC13 conf
O=C(NNC(=O)C1CCCC1)c1cc([N+](=O)[O-])cc([N+](=O)[O-])c1	.	9	-9	.	i	.	.
O=S(=O)(NC1CCCCC1)c1ccc(Cl)nc1	0	50*	-6	i	i	-5	10
CN(C)CCC(=O)C(Cc1ccccc1)c1ccccc1 (configuration not stated)	.	47*	-17	i	i	4	40
CN1CCN(c2ccc(S(=O)(=O)N3CCCCC3)cc2NC(=O)c2ccc3ccccc3c2)CC1	21	46*	-155	i	i	-6	52*
COc1ccccc1N1CCN(S(=O)(=O)c2c(C(=O)N3CCOCC3)c(C)n(C)c2C)CC1	-31	-2	5	i	i	.	.
Cc1ccc(C)c(N2CCN(CCCNC(=O)CCC(=O)N3CCOc4ccc(Cl)cc43)CC2)c1	28	60*	25	i	.	-2	80*
Cc1cc(C)c(NC(=O)CN2CCN3CCCC3C2)c(C)c1 (configuration not stated)	-11	-2	-1	i	i	.	.
C#CCOCCOCCOCCNc1nc(N2CCN(C(=O)[C@H]([C@@H](C)CC)n3cc([C@@H](N)Cc4ccc(O)cc4)nn3)CC2)nc(N2CCN(C(=O)[C@H](CCCCN)n3cc([C@@H](N)C(C)CC)nn3)CC2)n1 (some centres not stated)	43*	67*	22	i	i	-4	50*
CCOC(=O)CCCSc1nnc(CCCCCN2C(=O)c3cccc4cccc(c34)C2=O)o1	-10	53*	29	i	i	-2	42
O=C(Nc1cccc(Cl)c1)c1ccc(NCCCN2CCOCC2)c([N+](=O)[O-])c1	9	-16	-11	i	i	.	.
CC(C)(C)OC(=O)[C@H](Cc1ccccc1)NC(=O)c1[nH]cnc1C(=O)N[C@@H](Cc1ccccc1)C(=O)OCc1ccccc1	-32	-60	18	i	i	.	.
CC(NC(=O)COC(=O)COc1cccc2c1OC(C)(C)C2)c1ccccc1 (configuration not stated)	-32	0	4	i	i	.	.
Cn1cc(Br)c(C(=O)NNC(=O)c2ccc(Br)cc2)n1	0	.	.	i	i	.	.
Cc1cc(NC(=O)CCC(=O)N(c2ccc(F)cc2)C(C(=O)NC2CCCC2)c2ccc(C)o2)no1 (configuration not stated)	-18	-8	7	i	i	.	.
Cc1ccc2nc(/N=C(\N)NC(=O)NC3CCCCC3)nc(C)c2c1	6	49*	15	i	i	1	68*
COc1ccc(C[C@H]2CN3C(=NC[C@@H]3Cc3ccc(O)cc3)N2C[C@H](C)NC(=O)c2ccc(C)c(Br)c2)cc1	.	59*	28	i	i	-1	52*
CCCS(=O)(=O)N1CCCC(C(=O)Oc2ccc(Cl)cc2)C1 (configuration not stated)	-21	-4	3	i	i	.	.
